Compound activity: PubChem BioAssay, several laboratories
Cl transport mod: KCC2 (human) Cl- transport modulation; Q9H2X9; KCC2 cells, thallium flux FluoZin-2 fluorescence; B-score of Tl+ flux slope (higher = more flux/activation; lower = inhibition) at 10 µM; actives 2.2% (n = 190,000);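 active = thallium flux slope and its plate-corrected score both differing from the plate sample mean at a set confidence after two filtering rounds, in either direction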;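 note: slope of fluorescence scaled to starting intensity during 10 to 20 s after thallium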
KCNK3 block: human KCNK3 channel inhibition, primary screen | CHO-KCNK3 thallium flux, FluxOR fluorescence; stronger effect = lower value | B-score at 10 µM | actives 0.84% (n = 340,000);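 active = B-score under library mean minus 4 SD, starting fluorescence ratio at most library mean plus 5 SD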;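 note: more negative B-score means stronger inhibition of thallium flux through KCNK3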
Target sequence (O14649 whole entry, looked up): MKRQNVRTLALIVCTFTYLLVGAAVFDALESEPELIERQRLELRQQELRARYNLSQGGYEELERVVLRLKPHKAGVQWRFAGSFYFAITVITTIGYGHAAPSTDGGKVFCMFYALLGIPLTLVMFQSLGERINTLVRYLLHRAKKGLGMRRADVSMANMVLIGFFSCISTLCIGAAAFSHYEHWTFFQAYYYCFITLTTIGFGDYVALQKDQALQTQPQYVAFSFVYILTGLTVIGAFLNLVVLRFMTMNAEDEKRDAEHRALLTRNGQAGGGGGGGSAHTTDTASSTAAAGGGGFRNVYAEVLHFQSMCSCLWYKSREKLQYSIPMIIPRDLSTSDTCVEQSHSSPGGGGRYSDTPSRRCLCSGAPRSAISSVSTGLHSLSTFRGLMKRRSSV
KCNK9 inh: inhibitors of human KCNK9 two-pore domain potassium channel. AID 488922. actives 1.2% (n = 310,000). B-score at 10 µM. Q9NPC2. HEK293 KCNK9, FluxOR thallium flux fluorescence; stronger effect = lower value;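 active = ratio B-score over 3 SD below the library mean, with starting fluorescence within 5 SD of its mean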;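 note: negative B-score means less thallium flux so channel inhibition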
Target sequence (Q9NPC2 whole entry, looked up, the tested form may be a part): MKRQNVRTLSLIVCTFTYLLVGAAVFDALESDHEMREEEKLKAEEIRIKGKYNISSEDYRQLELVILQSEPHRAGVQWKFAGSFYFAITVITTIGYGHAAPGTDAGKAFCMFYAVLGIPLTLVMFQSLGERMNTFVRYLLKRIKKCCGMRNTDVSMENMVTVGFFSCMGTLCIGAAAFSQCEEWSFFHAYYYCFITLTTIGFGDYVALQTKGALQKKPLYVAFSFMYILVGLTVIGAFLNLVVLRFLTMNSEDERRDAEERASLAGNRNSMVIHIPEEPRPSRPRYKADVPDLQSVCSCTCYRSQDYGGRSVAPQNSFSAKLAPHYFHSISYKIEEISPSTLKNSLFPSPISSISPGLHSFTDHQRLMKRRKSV
KCNQ1 pot: potentiators or activators of human KCNQ1 potassium channel; AID 2648; B-score at 10 µM; P51787; CHO-K1 KCNQ1, thallium flux FluxOR fluorescence; stronger effect = higher value; actives 0.35% (n = 310,000);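 active = fluorescence ratio B-score, a plate-corrected score, at least three library SD, with initial intensity B-score within 5 SD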
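Assay system: CHO-K1 cells stably expressing KCNQ1; Medium: assay buffer with matched DMSO; Also added: K+/Tl+ depolarizing stimulus; Dosing: single dose; Timing: dye 90 min, compound 20 min, room temperature; Measured by: kinetic FluxOR thallium fluorescence, 10-s 1-Hz baseline, 110-s post-stimulus read; Read-out: peak-minus-minimum fluorescence over initial fluorescence, negative-control normalized, B-scored.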
KCNQ1 inh: inhibitors of human KCNQ1 potassium channel | actives 1.3% (n = 310,000) | B-score at 10 µM | AID 2642 | CHO-K1 KCNQ1, FluxOR thallium flux fluorescence; stronger effect = higher value | P51787;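 active = compounds whose thallium flux B-score, printed positive for inhibition, exceeds three library SD while starting fluorescence stays within three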;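 note: channel opened by potassium depolarization with thallium stimulus after 20 min compound exposure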
hERG rescue: shields human hERG channel from block by proarrhythmic agents; Q12809; CHO-hERG, FluxOR thallium flux, dofetilide IC70 present; activation (rescue from dofetilide block), less the hit threshold, % at 10 µM; actives 0.51% (n = 310,000); AID 1511;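 active = activation above the mean of controls blocked by dofetilide plus 5 SD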;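 note: thallium influx through hERG after potassium depolarization seen as dye fluorescence rise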
KCNK9 block conf: human KCNK9 inhibitor confirmation | AID 492992 | inhibition, % at 10 µM | shares compounds with KCNK9 inh | HEK293 KCNK9 cells, FluxOR thallium flux fluorescence | actives 43% (n = 4,900);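 active = thallium signal inhibited by more than 5 SD of the compound-free buffer control wells, on both duplicate plates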
Kir21 sel: mouse Kir2.1 off-target activity of KCNK9 modulators. shares compounds with KCNK9 inh. inhibition, % at 10 µM. actives 4% (n = 4,900). Kir2.1 cells, FluxOR thallium flux fluorescence;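 active = thallium signal drop more than 5 SD beyond the mean of the no-compound control wells, seen in both duplicate plates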;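 note: signal is fluorescence rise after thallium addition divided by baseline fluorescence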
HEK293 Tl ctr: non-induced cell nonspecific activity of KCNK9 modulators; non-induced KCNK9-HEK293, FluxOR thallium flux; actives 40% (n = 4,900); shares compounds with KCNK9 inh; inhibition, % at 10 µM;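 active = thallium signal drop beyond 5 SD of the untreated control mean, on both duplicate plates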
KCNK3 confirm: confirmation of human KCNK3 two-pore domain potassium channel inhibitors | shares compounds with KCNK3 block | CHO-KCNK3 thallium flux, FluxOR fluorescence; 0% buffer, 100% carvedilol maximal block | ratio percent of control, % at 10 µM | actives 99% (n = 2,400) | AID 651638;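 active = ratio percent of control, averaged over triplicates, above buffer control mean plus 5 SD, cut at about 64% in these data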;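 note: ratio is the fluorescence rise from min to max over baseline after thallium stimulus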
KCNK3 noninduced: KCNK3 inhibitor counter-screen hit in non-induced cells; shares compounds with KCNK3 block; non-induced KCNK3 parental cells, FluxOR thallium flux; stronger effect = lower value; thallium flux ratio (lower = more inhibition) at 10 µM; actives 40% (n = 2,400); AID 651747;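 active = thallium flux ratio, averaged over three wells, more than 5 SD below the buffer control mean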;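 note: host cells are CHO cells without KCNK3 induction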
Numbers stand for hits; - = inactive; . = no result shown. Hits are enriched below; roughly 4.1% of the tested compounds scored in any of these assays.

SMILES | Cl transport mod | KCNK3 block | KCNK9 inh | KCNQ1 pot | KCNQ1 inh | hERG rescue | KCNK3 confirm | KCNK3 noninduced | others
O=C(NCc1ccccc1)c1cccc(Br)n1 | - | - | - | - | - | - | . | .
Cn1c(SCc2ccccc2Br)nc2ccccc2c1=O | . | -9.04 | - | - | - | - | 134.3 | -
O=S(Cc1cc(Oc2ccccc2)nc(-c2ccccc2)n1)c1ccccc1 (stereo not drawn) | . | -9.96 | -18.1 | - | - | - | 115.0 | - | KCNK9 block conf=70.0%;Kir21 sel=-;HEK293 Tl ctr=37.0%
Cc1c(NC(=S)NC(=O)c2ccccc2Cl)c(=O)n(-c2ccccc2)n1C | . | - | - | - | - | - | . | .
CCOC(=O)c1cc(C)sc1NC(=O)CSC1=NCCS1 | . | -11.5 | - | - | - | - | 119.3 | -
COc1ccc(C(=O)/C=C/c2ccc(OC)c(COc3ccc(F)cc3)c2)cc1 | . | -10.4 | -13.1 | - | - | - | 129.0 | 0.154 | KCNK9 block conf=65.5%;Kir21 sel=-;HEK293 Tl ctr=33.0%
Cc1ccc(SCCCn2cnc3ccccc3c2=O)cc1 | - | - | - | - | - | - | . | . | KCNK9 block conf=-;Kir21 sel=-;HEK293 Tl ctr=-
c1ccc(Cc2noc(CN3CCN(Cc4ccc5c(c4)OCO5)CC3)n2)cc1 | - | - | - | - | - | - | . | . | KCNK9 block conf=-;Kir21 sel=-;HEK293 Tl ctr=-
CC(Nc1nc(-c2ccccc2)nc2ccccc12)c1ccccc1 (stereo not drawn) | - | -11.2 | -8.94 | - | - | - | 102.3 | - | KCNK9 block conf=-;Kir21 sel=-;HEK293 Tl ctr=36.0%
Cc1cc(O)c(C(=O)Nc2cccc(Cl)c2)c(=O)n1C | . | - | - | - | - | - | . | .
O=C(O)C1=C(C2CCCCC2)C(=O)c2ccccc21 | . | - | . | . | . | . | . | .
O=c1c2ccccc2nc(SCc2nnc(-c3ccccc3Br)o2)n1-c1ccccc1 | - | -12.1 | -6.88 | - | - | - | 117.3 | -
N#CCCCC1(CCCC#N)OCCO1 | . | - | . | . | . | . | . | .
C=CCOC(=O)C1=C[C@@H](c2csc3ccccc23)C[C@@H](OCc2ccc(CO)cc2)O1 | - | - | - | - | - | - | . | .
Cc1scc(C(=O)N/N=C/c2ccc(OCC(C)C)cc2)c1C | - | - | - | - | - | - | . | .
Cc1onc(-c2ccc(Cl)cc2)c1-c1ccnc(SCC(=O)Nc2cc(Cl)cc(Cl)c2)n1 | - | -13.3 | -15.6 | - | 9 | - | 100.7 | 0.152 | KCNK9 block conf=-;Kir21 sel=-;HEK293 Tl ctr=44.5%
COc1ccccc1N1CCN(C(c2cccs2)C(C)NS(=O)(=O)c2ccccc2)CC1 (stereo not drawn) | - | -9.6 | - | - | 6 | - | 96 | -
c1ccc(CNc2ncnc3scc(-c4cccs4)c23)nc1 | - | -11.2 | - | - | - | - | 118.3 | -
Cc1ccccc1Sc1c(C#N)c(-c2ccccc2)nn1C | - | -11.6 | -8.62 | - | - | - | 122.7 | 0.129 | KCNK9 block conf=42.0%;Kir21 sel=-;HEK293 Tl ctr=50.0%
COc1ccc(-c2noc(C3CCCN(S(=O)(=O)c4ccc(C)c(Cl)c4)C3)n2)cc1OC (stereo not drawn) | - | - | - | - | - | - | . | .
CC(C)(C)c1ccc(Cn2nnc3c(=O)[nH]c(C4CCN(C(=O)c5ccco5)CC4)nc32)cc1 | . | -8.94 | - | - | - | - | 121.7 | 0.146
COC(=O)CNC(c1ccccc1)c1cc(Br)ccc1NC(=O)CCN1CCOCC1 (stereo not drawn) | - | - | - | - | - | - | . | .
C=CCN1C(=O)c2ccccc2NC1c1ccc(Br)s1 (stereo not drawn) | . | - | -9.19 | - | - | - | 107.0 | - | KCNK9 block conf=37.5%;Kir21 sel=-;HEK293 Tl ctr=30.0%
Cn1c(=O)[nH]c(N)c(Br)c1=O | . | - | . | . | . | . | . | .
CC(Oc1ccc(Cl)cc1Cl)c1nc(-c2ccc(NC(=O)c3ccco3)cc2)no1 (stereo not drawn) | . | -8.83 | -13 | - | - | - | 121.0 | 0.147 | KCNK9 block conf=53.0%;Kir21 sel=-;HEK293 Tl ctr=34.5%
SMILES | Cl transport mod | KCNK3 block | KCNK9 inh | KCNQ1 pot | KCNQ1 inh | hERG rescue | KCNK3 confirm | KCNK3 noninduced | others
CN(CC(=O)Nc1ccc([N+](=O)[O-])cc1Br)Cc1c(F)cccc1Cl | - | -10.1 | -14.8 | - | - | - | 94.7 | 0.156 | KCNK9 block conf=-;Kir21 sel=-;HEK293 Tl ctr=43.0%
Cc1ccc(C23CC4CC(CC(CC(=O)N5CCOCC5)(C4)C2)C3)cc1 | - | - | - | - | - | - | . | . | KCNK9 block conf=-;Kir21 sel=-;HEK293 Tl ctr=-
Cc1csc(NC(=O)CSC2=NS(=O)(=O)c3ccccc3N2)n1 | . | - | - | - | - | - | . | .
CSc1nsc(SC)c1C(=O)Nc1ccc(C(C)(C)C)cc1 | - | -12.8 | -14 | - | - | - | 111.7 | - | KCNK9 block conf=53.0%;Kir21 sel=-;HEK293 Tl ctr=28.5%
Cc1ccccc1NC1=C(Cl)C(=O)OC1OC(=O)c1ccccc1C (stereo not drawn) | - | -11.7 | - | - | - | - | 127.7 | 0.11
Cc1nn(S(=O)(=O)c2cccs2)c(C)c1Sc1ccc([N+](=O)[O-])cc1 | - | -11.9 | -11.1 | - | - | - | 119.7 | 0.156 | KCNK9 block conf=54.5%;Kir21 sel=-;HEK293 Tl ctr=27.5%
CC(C)(C)CC(=O)Nc1ccccc1N1CCN(c2ccc(F)cc2)CC1 | . | -8.97 | -11.8 | - | - | - | 120.3 | 0.137 | KCNK9 block conf=73.0%;Kir21 sel=-;HEK293 Tl ctr=37.0%
COc1cccc(OC)c1C(=O)Nc1ccnn1C | . | - | - | - | - | - | . | .
C=CC[n+]1c(/C=C2\C=Cc3cc(C)ccc3N2CC)ccc2ccccc21 | - | -16.1 | -13.3 | - | 16 | - | 146.3 | 0.112 | KCNK9 block conf=78.5%;Kir21 sel=88.0%;HEK293 Tl ctr=63.0%
Cc1ccc2c(c1)N(C(=O)CCC(=O)N1CCN(c3cccc(C)c3C)CC1)CCO2 | . | - | - | - | - | - | . | . | KCNK9 block conf=-;Kir21 sel=-;HEK293 Tl ctr=-
COc1ccc(NS(=O)(=O)c2cccc(C(=O)N3CCN(S(=O)(=O)c4ccccc4)CC3)c2)cc1 | . | - | . | . | . | . | . | .
O=C(CSc1nc2[nH]ncc2c(=O)n1-c1ccccc1)NCCc1ccccc1 | - | - | - | - | - | - | . | .
O=C(Cc1ccccc1F)Nc1nc(-c2ccc(F)cc2)cs1 | . | -11.1 | - | - | - | - | 126.0 | -
Cn1nnnc1SCC(=O)Nc1c(Cl)cccc1Cl | . | - | - | - | - | - | . | .
CC(c1cccs1)N(Cc1ccco1)C(=S)Nc1ccccc1Cl (stereo not drawn) | - | -8.96 | - | - | - | - | 106.7 | -
CNC(=S)N/N=C/c1cc(Br)cc(Br)c1O | - | - | - | - | - | - | . | .
O=[N+]([O-])c1ccccc1/C=C/CN1CCN(Cc2ccc3c(c2)OCO3)CC1 | . | - | - | - | - | - | . | . | KCNK9 block conf=-;Kir21 sel=-;HEK293 Tl ctr=-
Oc1c(C(Nc2ccccn2)c2ccccn2)ccc2cccnc12 (stereo not drawn) | - | - | - | - | - | - | . | .
O=C1NC(=S)S/C1=C\c1cccc([N+](=O)[O-])c1 | . | - | . | . | . | . | . | .
CCOC(=O)CSc1nc(Cc2ccccc2)nc2ccccc12 | . | - | -13.4 | - | - | - | 96.3 | - | KCNK9 block conf=36.0%;Kir21 sel=-;HEK293 Tl ctr=-
CC1(C(=O)NC(=S)N(Cc2ccccc2)c2ccccn2)CC1(Cl)Cl (stereo not drawn) | - | - | - | - | - | - | . | .
Cc1c(C)n(C(=O)CN2CCN(c3ccccc3)CC2)c2ccccc12 | - | -10 | - | - | - | - | 83.0 | - | KCNK9 block conf=-;Kir21 sel=-;HEK293 Tl ctr=-
